Data reported in ChEMBL document CHEMBL3272247, “Synthesis, antifertility activity, and protein binding affinity of 7(8 leads to 11 alpha)abeo steroids” (1977).
Each block holds one molecule with its values, some of them ahead of it. Calls of active or inactive are those of the source. The rule behind the calls is not given here.

Assays:
Rattus norvegicus [1] = experiment: Antifertility activity in sc dosed Sprague-Dawley rat assessed as no implantation administered for 5 days measured on day 10; format: functional
Procedure, shortened: (§1)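 Mated females dosed in sesame oil (0.1 mL) over 5 days from day 0 of pregnancy (sperm-positive day). Autopsy on day 10 of presumptive pregnancy; normal and resorbing fetuses counted. ED100 = dose (mg/kg/day) giving no implantation sites.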

Rattus norvegicus [2] = experiment: Uterotropic activity in sc dosed rat administered for 3 days relative to estradiol; format: functional, Uterus
Procedure, shortened: (§2)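 Immature female rats, 45–55 g, dosed daily for 3 days with sesame oil suspension (0.1 mL); vehicle controls. Uteri removed, cleaned, weighed (nearest 0.2 mg) next day. Expressed as percent activity relative to estradiol (sc) or ethynylestradiol (oral).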

Oryctolagus cuniculus [3] = species on record: Oryctolagus cuniculus; experiment: Displacement of [3H]estradiol from rabbit estrogen receptor after 24 hrs at 0.1 nM to 10 mM
Procedure, shortened: (§3)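 Uterine cytosol from TE buffer (Tris-HCl, 1 mM EDTA, pH 7.4) homogenate by ultracentrifugation. Competitor 0.1 nM–10 mM with constant label ([3H]estradiol 6000 cpm or [3H]progesterone 20000 cpm), 24 h at 4 °C, started by cytosol addition. Bound label isolated; RBA derived against unlabeled estradiol or progesterone standard curves.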

Oryctolagus cuniculus [4] = experiment: Progestational activity in Clauberg rabbit at 20 mg/kg/day, sc; format: functional, organism-based
Procedure, shortened: (§4)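 Immature rabbit (Clauberg); uterine stimulation measured for progestational activity, and its antagonism for antiprogestational activity.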

[5] = target: T1, Progesterone receptor (Oryctolagus cuniculus) (UniProt P06186); experiment: Displacement of [3H]progesterone from rabbit progesterone receptor after 24 hrs at 0.1 nM to 10 mM; procedure, shortened: as §3
T1 sequence (whole entry): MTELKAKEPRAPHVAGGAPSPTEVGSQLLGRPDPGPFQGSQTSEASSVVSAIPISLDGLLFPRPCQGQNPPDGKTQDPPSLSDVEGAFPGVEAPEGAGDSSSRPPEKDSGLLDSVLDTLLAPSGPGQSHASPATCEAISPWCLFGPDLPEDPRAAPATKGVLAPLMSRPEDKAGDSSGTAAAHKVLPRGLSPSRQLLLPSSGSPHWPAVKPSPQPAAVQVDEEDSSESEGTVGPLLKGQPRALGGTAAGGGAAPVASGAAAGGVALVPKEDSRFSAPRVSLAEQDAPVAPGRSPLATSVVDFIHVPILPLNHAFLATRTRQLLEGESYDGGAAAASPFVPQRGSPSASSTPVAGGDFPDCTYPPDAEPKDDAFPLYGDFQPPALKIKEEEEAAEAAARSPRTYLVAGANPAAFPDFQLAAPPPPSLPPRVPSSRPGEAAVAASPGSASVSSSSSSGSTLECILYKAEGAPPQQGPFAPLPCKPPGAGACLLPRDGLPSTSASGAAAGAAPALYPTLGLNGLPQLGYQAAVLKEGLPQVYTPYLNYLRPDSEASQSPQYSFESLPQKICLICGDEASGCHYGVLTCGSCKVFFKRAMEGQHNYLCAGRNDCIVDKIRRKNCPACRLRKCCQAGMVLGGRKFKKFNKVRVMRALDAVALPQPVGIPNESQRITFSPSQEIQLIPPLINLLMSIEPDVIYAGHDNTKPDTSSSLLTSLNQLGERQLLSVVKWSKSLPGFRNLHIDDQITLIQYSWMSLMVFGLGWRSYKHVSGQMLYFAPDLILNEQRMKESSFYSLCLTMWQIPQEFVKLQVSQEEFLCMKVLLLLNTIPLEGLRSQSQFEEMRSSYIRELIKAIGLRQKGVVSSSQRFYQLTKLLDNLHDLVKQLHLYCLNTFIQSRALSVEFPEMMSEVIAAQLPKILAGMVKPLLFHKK

Oryctolagus cuniculus [6] = experiment: Antiprogestational activity in Clauberg rabbit at 20 mg/kg/day, sc; format: functional, organism-based; procedure, shortened: as §4
Rattus norvegicus [7] = experiment: Antiandrogenic activity in rat assessed as inhibition of androgen stimulation of levator ani weight at 30 mg/kg/day, sc; format: functional, organism-based
Procedure, shortened: (§5)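 Immature, castrated male rats; test compound assessed for ability to inhibit androgen stimulation of seminal vesicle, ventral prostate and levator ani weight.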

Rattus norvegicus [8] = experiment: Antifertility activity in Sprague-Dawley rat assessed as no implantation at 4 mg/kg/day, sc administered for 5 days measured on day 10; format: functional, organism-based; procedure, shortened: as §1
Rattus norvegicus [9] = experiment: Uterotropic activity in rat at 1 mg/kg/day, sc administered for 3 days relative to ethynylestradiol; conditions: Uterus
Rattus norvegicus [10] = experiment: Antiandrogenic activity in rat assessed as inhibition of androgen stimulation of ventral prostate at 30 mg/kg/day, sc; format: functional, organism-based; conditions: Prostate gland; procedure, shortened: as §5
Rattus norvegicus [11] = experiment: Antiuterotropic activity in rat assessed as D-estradiol-induced increase in uterine weight inhibition of at 5 mg/kg/day, sc administered for 3 days; format: functional, organism-based
Procedure, shortened: (§6)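 Immature female rats, 45–55 g, given estradiol together with test compound daily for three consecutive days as sesame oil suspension (0.1 mL); vehicle-only controls. Uteri excised, cleaned and weighed to nearest 0.2 mg the day after last treatment.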

Rattus norvegicus [12] = experiment: Antiandrogenic activity in rat assessed as inhibition of androgen stimulation of seminal vesicle at 30 mg/kg/day, sc; format: functional, organism-based; procedure, shortened: as §5
Oryctolagus cuniculus [13] = experiment: Antiprogestational activity in Clauberg rabbit at 10 mg/kg/day, sc; format: functional, organism-based; procedure, shortened: as §4
Oryctolagus cuniculus [14] = experiment: Progestational activity in Clauberg rabbit at 10 mg/kg/day, sc; format: functional, organism-based; procedure, shortened: as §4
Rattus norvegicus [15] = experiment: Antifertility activity in Sprague-Dawley rat assessed as no implantation at 10 mg/kg/day, sc administered for 5 days measured on day 10; format: functional, organism-based; procedure, shortened: as §1
Rattus norvegicus [16] = experiment: Antifertility activity in Sprague-Dawley rat assessed as no implantation at 6.8 mg/kg/day, po administered for 5 days measured on day 10; format: functional, organism-based; procedure, shortened: as §1
Rattus norvegicus [17] = experiment: Uterotropic activity in po dosed rat administered for 3 days relative to ethynylestradiol; format: functional, Uterus; procedure, shortened: as §2
Rattus norvegicus [18] = experiment: Antiuterotropic activity in rat assessed as D-estradiol-induced increase in uterine weight inhibition of at 10 ug/kg/day, po administered for 3 days; format: functional, organism-based; procedure, shortened: as §6
Oryctolagus cuniculus [19] = experiment: Antiprogestational activity in Clauberg rabbit at 10 mg/kg/day, po; format: functional, organism-based; procedure, shortened: as §4
Oryctolagus cuniculus [20] = experiment: Progestational activity in Clauberg rabbit at 10 mg/kg/day, po; format: functional, organism-based; procedure, shortened: as §4

SMILES: CC(=O)[C@H]1CC[C@H]2C[C@@H]3[C@@H](CCC4=CC(=O)CC[C@H]43)C[C@@]21C
Activity (Oryctolagus cuniculus [4]): inactive | RBA [5]: 1.2 | Activity (Oryctolagus cuniculus [6]): inactive

SMILES: C#C[C@]1(O)CC[C@H]2C[C@H]3c4ccc(O)cc4CC[C@H]3C[C@@]21C
Activity (Rattus norvegicus [16]): inactive | relative binding affinity (RBA) (Rattus norvegicus [17]): 0.18 | RBA [5]: < 0.4 | RBA (Oryctolagus cuniculus [3]): 4.4 | Activity (Rattus norvegicus [18]): inactive

SMILES: C#C[C@]1(O)CC[C@H]2C[C@@H]3[C@@H](CCC4=CC(=O)CC[C@H]43)C[C@@]21C
Activity (Oryctolagus cuniculus [19]): inactive | RBA [5]: 2 | Activity (Oryctolagus cuniculus [20]): inactive

More lines, main results first:

RBA (Oryctolagus cuniculus [3]): 2.9
SMILES: C[C@]12C[C@@H]3CCc4cc(O)ccc4[C@@H]3C[C@@H]1CC[C@@H]2O
ED100 (Rattus norvegicus [1]): 1 mg/kg/day | relative binding affinity (RBA) (Rattus norvegicus [2]): 0.02

RBA [5]: < 0.4 | RBA (Oryctolagus cuniculus [3]): 0.06
SMILES: C[C@]12C[C@@H]3CCC4=CC(=O)CC[C@H]4[C@@H]3C[C@@H]1CC[C@@H]2O
Activity (Rattus norvegicus [7]): inactive | Activity (Rattus norvegicus [8]): inactive | Activity (Rattus norvegicus [9]): inactive | Activity (Rattus norvegicus [10]): inactive | Activity (Rattus norvegicus [11]): inactive | Activity (Rattus norvegicus [12]): inactive

RBA [5]: 1.9
SMILES: CC(=O)[C@H]1CC[C@H]2C[C@@H]3[C@@H](CCC4CC(=O)C=C[C@H]43)C[C@@]21C (stereo partly specified)
Activity (Oryctolagus cuniculus [13]): inactive | Activity (Oryctolagus cuniculus [14]): inactive

RBA [5]: < 0.4 | RBA (Oryctolagus cuniculus [3]): < 0.025
SMILES: COc1ccc2c(c1)CC[C@H]1C[C@@]3(C)C(=CC[C@@H]3OC(C)=O)C=C21
Activity (Rattus norvegicus [15]): inactive

RBA [5]: < 0.4 | RBA (Oryctolagus cuniculus [3]): < 0.085
SMILES: C[C@]12C[C@@H]3CCC4=C(CCC(=O)C4)[C@@H]3C[C@@H]1CC[C@@H]2O
Activity (Rattus norvegicus [7]): inactive | Activity (Rattus norvegicus [8]): inactive | Activity (Rattus norvegicus [9]): inactive | Activity (Rattus norvegicus [10]): inactive | Activity (Rattus norvegicus [11]): inactive | Activity (Rattus norvegicus [12]): inactive
